Data from article PMC2855844 (Cancer immunology, immunotherapy : CII, 2009).
“Also recorded” adds a separate entry of the source.

Assays:
H2-K^d = H2-K^d (Mus musculus, UniProt P01902); experiment: MHC stabilization assay; assay type: binding; details: T2-K^d cells, 37°C, MFI with anti-H2-K^d mAb and FITC-conjugated anti-mouse IgG
Procedure, shortened: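 Peptide-pulsed T2-Kd cells were kept at 37°C, then stained with anti-H2-Kd mAb (HB159) and FITC-conjugated anti-mouse IgG. Surface Kd was read as mean fluorescence intensity. Reference samples were unpulsed cells and peptide-pulsed cells held at 4°C.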

Meth A-specific CTL = assay type: cell-based, mouse; details: E/T ratio 6:1, 4 h ^51Cr-release
Procedure, shortened: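 Targets were T2-Kd cells pulsed with peptide, labeled with Na51CrO4, and plated at 1 × 10^3 per well. Meth A-specific CTL (cloned CD3+CD4−CD8+NK-1.1− line from Meth A-immune BALB/c mice) were added at E:T 6:1. Release was measured over 4 h and expressed as % specific lysis.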

human CD8^+ T cells = experiment: in vitro stimulation of human CD8^+ T cells; assay type: cell-based; details: preliminary findings; listed as Hsd17b12^114T peptide
[1] = T2-K^d cells pulsed with peptide

H2-K^d, sequence (P01902 whole entry, looked up): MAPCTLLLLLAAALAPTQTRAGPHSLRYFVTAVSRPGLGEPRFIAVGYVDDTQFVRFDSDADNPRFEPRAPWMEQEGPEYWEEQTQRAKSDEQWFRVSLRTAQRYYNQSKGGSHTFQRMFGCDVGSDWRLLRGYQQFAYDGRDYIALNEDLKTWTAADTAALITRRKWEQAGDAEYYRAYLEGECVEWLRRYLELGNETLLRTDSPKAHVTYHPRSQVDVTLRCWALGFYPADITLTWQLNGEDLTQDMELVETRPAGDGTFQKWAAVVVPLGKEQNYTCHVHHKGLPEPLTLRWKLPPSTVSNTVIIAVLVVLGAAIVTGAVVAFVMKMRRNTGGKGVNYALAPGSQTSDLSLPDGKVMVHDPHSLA

affinity for H2-K^d molecules (H2-K^d) | Sequence | affinity of Meth A CTL for peptide (Meth A-specific CTL; [1]) | recognition by Meth A-specific CTL (in words) (Meth A-specific CTL; [1]) | fold higher affinity of Meth A CTL (TYDKIKTGL vs IYDKIKTGL) (Meth A-specific CTL; TYDKIKTGL over IYDKIKTGL, T2-K^d cells) [×] | immunogenicity, stimulation of human CD8^+ T cells in vitro (human CD8^+ T cells)
~ 1 × 10^−8 M | IYDKIKTGL | < 1e-08 M |  |  | 
~ 1 × 10^−8 M | TYDKIKTGL | ~ 1 × 10^−10 M | recognized by the Meth A-specific CTL | 100 | immunogenic; also recorded: can induce effectors cross-reactive against the HSD17B12_114–122 peptide, naturally presented by human tumor cell lines
